Test results reported in PMC7974029 (The Journal of Biological Chemistry, 2021).

What was measured:
BfSGBP-B [1] = molecular target: T1, BfSGBP-B (Bacteroides fluxus, UniProt F3PPH3); assay: ITC of laminarioligosaccharides and MLG oligosaccharides with BfSGBP-B; assay type: binding
T1 sequence (F3PPH3 21-290): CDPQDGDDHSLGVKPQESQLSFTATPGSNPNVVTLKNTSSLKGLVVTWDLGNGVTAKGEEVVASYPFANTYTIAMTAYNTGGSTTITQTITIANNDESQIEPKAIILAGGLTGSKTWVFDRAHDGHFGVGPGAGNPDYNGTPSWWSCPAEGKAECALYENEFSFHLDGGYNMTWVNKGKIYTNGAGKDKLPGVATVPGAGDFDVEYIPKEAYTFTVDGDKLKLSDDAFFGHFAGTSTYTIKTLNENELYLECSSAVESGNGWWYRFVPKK
Summary of the method: (§1)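 Recombinant SGBP from E. coli BL21(DE3) (IMAC, tag cleavage, SEC) at 100 μM in the cell was titrated with 1 mM laminari- or mixed-linkage gluco-oligosaccharide, all in 20 mM HEPES pH 7.0, at 25 °C. One 0.2 μl injection, then 18 × 2 μl at 150 s intervals, stirring 750 rpm. Isotherms were fitted with stoichiometry n fixed at 1.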

BtSGBP-A = molecular target: T2, BtSGBP-A (Bacteroides thetaiotaomicron, UniProt A0A173VPY3); assay: ITC of laminarioligosaccharides with BtSGBP-A; assay type: binding; conditions: for KD: BtSGBP-A, ITC, value as given in running text
T2 sequence (A0A173VPY3 23-515): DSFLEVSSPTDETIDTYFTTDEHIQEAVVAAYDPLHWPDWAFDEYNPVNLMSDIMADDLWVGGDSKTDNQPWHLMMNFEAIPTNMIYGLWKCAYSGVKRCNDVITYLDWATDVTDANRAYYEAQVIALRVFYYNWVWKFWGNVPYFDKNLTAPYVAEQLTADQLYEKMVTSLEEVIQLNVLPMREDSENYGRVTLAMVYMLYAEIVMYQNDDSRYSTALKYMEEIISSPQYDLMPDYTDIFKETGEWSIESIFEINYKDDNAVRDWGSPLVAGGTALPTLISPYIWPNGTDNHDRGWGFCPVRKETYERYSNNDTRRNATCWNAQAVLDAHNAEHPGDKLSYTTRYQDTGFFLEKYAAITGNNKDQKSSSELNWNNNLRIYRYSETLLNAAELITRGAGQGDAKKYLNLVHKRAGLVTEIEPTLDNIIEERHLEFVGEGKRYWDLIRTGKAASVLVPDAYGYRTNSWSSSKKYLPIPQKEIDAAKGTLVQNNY
Summary of the method: as §1

BuSGBP-B = BuSGBP-B full length; cited from earlier work
CBML-middle of BuSGBP-B = assay: Affinity gel electrophoresis, BuSGBP-B CBML-middle domain; assay type: binding, Bacteroides uniformis; conditions: 0.1% (w/v) polysaccharide in native gel
Summary of the method: (§2)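 Native PAGE with 10% (w/v) acrylamide cast with 0.1% (w/v) polysaccharide, or water for the control gel. 6.0 μg recombinant SGBP domain (His₆-tagged, E. coli BL21(DE3), Ni-IMAC, tag removed, size-exclusion purified) and 5.0 μg BSA reference were loaded. Gels were run nondenaturing at 80 V, 3 h, room temperature, and stained with Coomassie Brilliant Blue.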

[2] = system: CBML-middle domain of BtSGBP; assay: Affinity gel electrophoresis, BtSGBP-B CBML-middle domain; assay type: binding, Bacteroides thetaiotaomicron; conditions: 0.1% (w/v) polysaccharide in native gel
Summary of the method: as §2

BfSGBP-B [3] = molecular target: T1, BfSGBP-B; conditions: BfSGBP-B full length; cited from earlier work
CBML-distal of BuSGBP-B = assay: Affinity gel electrophoresis, BuSGBP-B CBML-distal domain; assay type: binding, Bacteroides uniformis; conditions: 0.1% (w/v) polysaccharide in native gel
Summary of the method: as §2

BuSGBP-A = conditions: cited from earlier work

For `OC[C@H]1O[C@@H](O[C@H]2[C@H](O)[C@@H](O)[C@H](O[C@H]3[C@H](O)[C@@H](CO)OC(O)[C@@H]3O)O[C@@H]2CO)[C@H](O)[C@@H](O)[C@@H]1O` (stereo partly drawn) [G4G3G], the “binding to BfSGBP-B by ITC (in words)” value (BfSGBP-B [1]) was “binding”.

With `OC[C@H]1O[C@@H](O[C@H]2[C@H](O)[C@@H](O)[C@H](O[C@H]3[C@H](O)[C@@H](O)[C@H](O[C@H]4[C@H](O)[C@@H](CO)OC(O)[C@@H]4O)O[C@@H]3CO)O[C@@H]2CO)[C@H](O)[C@@H](O)[C@@H]1O` (stereo partly drawn) [G4G4G3G] the “binding to BfSGBP-B by ITC (in words)” value (BfSGBP-B [1]) was “binding”.

With `OC[C@H]1O[C@@H](O[C@@H]2[C@@H](O)[C@H](O[C@@H]3[C@@H](O)[C@H](O[C@@H]4[C@@H](O)[C@H](O[C@@H]5[C@@H](O)[C@H](O[C@H]6[C@H](O)[C@@H](CO)OC(O)[C@@H]6O)O[C@H](CO)[C@H]5O)O[C@H](CO)[C@H]4O)O[C@H](CO)[C@H]3O)O[C@H](CO)[C@H]2O)[C@H](O)[C@@H](O)[C@@H]1O` (stereo partly drawn) [Laminarihexaose] the Kd (BtSGBP-A) was 26 µM.

With `OC[C@H]1O[C@@H](O[C@@H]2[C@@H](O)[C@H](O[C@@H]3[C@@H](O)[C@H](O[C@@H]4[C@@H](O)[C@H](O[C@H]5[C@H](O)[C@@H](CO)OC(O)[C@@H]5O)O[C@H](CO)[C@H]4O)O[C@H](CO)[C@H]3O)O[C@H](CO)[C@H]2O)[C@H](O)[C@@H](O)[C@@H]1O` (stereo partly drawn) [Laminaripentaose] the Kd (BtSGBP-A) was 210 µM.

With `OC[C@H]1O[C@@H](O[C@@H]2[C@@H](O)[C@H](O[C@@H]3[C@@H](O)[C@H](O[C@H]4[C@H](O)[C@@H](CO)OC(O)[C@@H]4O)O[C@H](CO)[C@H]3O)O[C@H](CO)[C@H]2O)[C@H](O)[C@@H](O)[C@@H]1O` (stereo partly drawn) [Laminaritetraose] the KD (BtSGBP-A) was “too weak to be quantified”.

In the case of `OC[C@H]1O[C@@H](O[C@@H]2[C@@H](O)[C@H](O[C@H]3[C@H](O)[C@@H](CO)OC(O)[C@@H]3O)O[C@H](CO)[C@H]2O)[C@H](O)[C@@H](O)[C@@H]1O` (stereo partly drawn) [Laminaritriose], the KD (BtSGBP-A) is reported as “too weak to be quantified”.

For “mixed-linkage β(1,3)/β(1,4)-glucan [MLG]”, the polysaccharide binding (BuSGBP-B) is listed as “bind”, the “binding by affinity gel electrophoresis (AGE)” value (shortened to “binding … (AGE)”) (CBML-middle of BuSGBP-B) is listed as “exclusively responsible for the binding” and the “binding … (AGE)” value [2] is listed as “cannot bind”. For the same compound, the polysaccharide binding (BfSGBP-B [3]) was “bind”.

In the case of β(1,3)-glucan, the “binding … (AGE)” value (CBML-distal of BuSGBP-B) is listed as “bind”, the polysaccharide binding (BuSGBP-B) is listed as “bind” and the “binding … (AGE)” value (CBML-middle of BuSGBP-B) is listed as “bind”. The polysaccharide binding (BuSGBP-A) was “does not display binding” and the polysaccharide binding (BfSGBP-B [3]) was “bind”.
